Results on eight compounds are retold here after ChEMBL document CHEMBL1125826, “Synthesis and biological activity of 5-amino- and 5-hydroxyquinolones, and the overwhelming influence of the remote N1-substituent in determining the structure-activity relationship” (1991).

≈ marks a conversion by molar mass, not a printed value.

Common to all, as to assay type: functional
The subject of test [1] is Bacteria. As to the kind of experiment: MIC ratio measured as the mean MICs of gram-negative bacteria. Summed up:
(§1)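 Geometric mean of the microtitration MICs (µg/mL) over the Gram-negative organisms, and separately over the Gram-positive organisms, of the 10-strain panel; individual MICs averaged from multiple experiments.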

Test [2] addresses DNA gyrase (Escherichia coli) (UniProt P0AES6+P0AES4). The test can be described thus: Minimum inhibitory concentration against Escherichia coli DNA-gyrase in supercoiling assay.
Test [3] deals with Streptococcus pneumoniae. As to the kind of experiment: Antibacterial activity was determined against gram positive organism, Streptococcus pneumoniae SV-1. Particulars: Streptococcus pneumoniae; read-out: MIC. Summed up:
(§2)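 MIC (µg/mL) by standard microtitration against a panel of 10 Gram-positive and Gram-negative organisms; values averaged from multiple experiments.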

Test [4] concerns Staphylococcus aureus. As to the kind of experiment: Antibacterial activity was determined against gram positive organism, Staphylococcus aureus UC76. Summed up: as §2
For test [5], the system named is Bacteria. The test can be described thus: Antibacterial activity was determined against gram negative organism, Providencia rettgeri. M1771. Particulars: Bacteria; read-out: MIC. In a few lines:
as §2

Test [6] deals with Klebsiella pneumoniae. The test can be described thus: Antibacterial activity was determined against gram negative organism, Klebsiella pneumoniae MGH-2. Particulars: Klebsiella pneumoniae; read-out: MIC. Summed up:
as §2

Test [7] relates to Pseudomonas aeruginosa. The test can be described thus: Antibacterial activity was determined against gram negative organism, Pseudomonas aeruginosa UI-18. Particulars: Pseudomonas aeruginosa; read-out: MIC. Summed up: as §2
The test system of test [8] is Enterococcus faecalis. As to the kind of experiment: Antibacterial activity was determined against gram positive organism, Streptococcus faecalis MGH-2. Particulars: Enterococcus faecalis; read-out: MIC. Summed up:
as §2

The subject of test [9] is Staphylococcus aureus. As to the kind of experiment: Antibacterial activity was determined against gram positive organism, Staphylococcus aureus H228. Particulars: Staphylococcus aureus; read-out: MIC. Summed up: as §2
The subject of test [10] is Escherichia coli. The test can be described thus: Antibacterial activity was determined against gram negative organism, Escherichia coli vogel. Particulars: Escherichia coli; read-out: MIC. Summed up:
as §2

The subject of test [11] is Bacteria. As to the kind of experiment: MIC ratio measured as the mean MICs of gram-positive bacteria. Summed up: as §1
Test [12] concerns Streptococcus pyogenes. As to the kind of experiment: Antibacterial activity was determined against gram positive organism, Streptococcus pyogenes C203. Particulars: Streptococcus pyogenes; read-out: MIC. Summed up:
as §2

The subject of test [13] is Enterobacter cloacae. As to the kind of experiment: Antibacterial activity was determined against gram negative organism, Enterobacter cloacae MA2646. Particulars: Enterobacter cloacae; read-out: MIC.
Setting [14] is: Staphylococcus aureus, read-out: MIC.

In the case of `NC1CCN(c2c(F)cc3c(=O)c(C(=O)O)cn(C4CC4)c3c2Cl)C1` (stereo in doubt; 1f-4), the Geometric mean MIC over Gram-negative bacteria (µg/mL) in [1] is 0.057. This compound also yielded an MIC in test [2] of 0.25 µg/mL (≈ 0.683 µM).
Take `CCn1cc(C(=O)O)c(=O)c2cc(F)c(N3CC(C)NC(C)C3)c(F)c21` (configuration not stated): the MIC is 6.3 µg/mL (≈ 17.2 µM) in test [3]; 0.8 µg/mL (≈ 2.19 µM) in test [4]; 1.6 µg/mL (≈ 4.38 µM) in [5]; 0.4 µg/mL (≈ 1.09 µM) in [6]; 12.5 µg/mL (≈ 34.2 µM) in test [7]; 6.3 µg/mL (≈ 17.2 µM) in test [8]. Besides, the MIC was determined as 1.6 µg/mL (≈ 4.38 µM) in [9]; 0.2 µg/mL (≈ 0.547 µM) in test [10]; 3.8 µg/mL (≈ 10.4 µM) in test [2]; 6.3 µg/mL (≈ 17.2 µM) in [12]; 0.2 µg/mL (≈ 0.547 µM) in [13]. Also, the Geometric mean MIC over Gram-negative bacteria (µg/mL) in test [1] was determined as 0.79. Moreover, the “Geometric mean MIC over Gram-positive bacteria (µg/mL)” value in test [11] was found to be 3.17.
Consider `CCNCC1CCN(c2c(F)cc3c(=O)c(C(=O)O)cn(CC)c3c2F)C1` (configuration not stated) [MERAFLOXACIN], for which the MIC in [3] was 0.1 µg/mL (≈ 0.264 µM); in [4] it was 0.05 µg/mL (≈ 0.132 µM); in [5], 0.4 µg/mL (≈ 1.05 µM); in test [6], 0.2 µg/mL (≈ 0.527 µM); in test [7] it was 1.6 µg/mL (≈ 4.22 µM); in [8], 0.1 µg/mL (≈ 0.264 µM). The MIC in test [9] was 0.1 µg/mL (≈ 0.264 µM); in test [10], 0.1 µg/mL (≈ 0.264 µM); in test [2], 2.5 µg/mL (≈ 6.59 µM); in test [12], 0.1 µg/mL (≈ 0.264 µM); in [13] it was 0.1 µg/mL (≈ 0.264 µM). In addition, the Geometric mean MIC over Gram-negative bacteria (µg/mL) in [1] came out at 0.26. For the same compound, in test [11], the Ratio was 0.087.
On to `O=C(O)c1cn(C2CC2)c2c(F)c(N3CCNCC3)c(F)c(O)c2c1=O`, for which the MIC in test [3] was 1.6 µg/mL (≈ 4.38 µM); in test [4] (setting [14]) it was 0.2 µg/mL (≈ 0.547 µM); in test [5] it was 0.2 µg/mL (≈ 0.547 µM); in test [6] it was 0.2 µg/mL (≈ 0.547 µM); in [7], 0.8 µg/mL (≈ 2.19 µM); in test [8], 1.6 µg/mL (≈ 4.38 µM). The MIC in [9] was 1.6 µg/mL (≈ 4.38 µM); in [10], 0.05 µg/mL (≈ 0.137 µM); in test [2], 0.5 µg/mL (≈ 1.37 µM); in test [12] it was 1.6 µg/mL (≈ 4.38 µM); in test [13] it was 0.1 µg/mL (≈ 0.274 µM). The Geometric mean MIC over Gram-negative bacteria (µg/mL) in [1] was determined as 0.17. In addition, the “Geometric mean MIC over Gram-positive bacteria (µg/mL)” value in [11] worked out at 1.06.
On to `CCn1cc(C(=O)O)c(=O)c2c(N)c(F)c(N3CC(C)NC(C)C3)c(F)c21` (configuration not stated), for which the MIC is 12.5 µg/mL (≈ 32.9 µM) in test [3]; 0.8 µg/mL (≈ 2.1 µM) in test [4] (setting [14]); 3.1 µg/mL (≈ 8.15 µM) in [5]; 0.8 µg/mL (≈ 2.1 µM) in test [6]; 12.5 µg/mL (≈ 32.9 µM) in [7]; 6.3 µg/mL (≈ 16.6 µM) in [8]. For the same compound, the MIC in test [9] was 1.6 µg/mL (≈ 4.21 µM); in [10], 0.4 µg/mL (≈ 1.05 µM); in test [2] it was 7.5 µg/mL (≈ 19.7 µM); in test [12], 25 µg/mL (≈ 65.7 µM); in test [13], 0.8 µg/mL (≈ 2.1 µM). The Geometric mean MIC over Gram-negative bacteria (µg/mL) in test [1] worked out at 1.58. Moreover, the “Geometric mean MIC over Gram-positive bacteria (µg/mL)” value in test [11] is 4.79.
For the compound `CCn1cc(C(=O)O)c(=O)c2cc(F)c(N3CCC(N)C3)c(Cl)c21` (configuration not stated), the MIC turned out to be 0.4 µg/mL (≈ 1.13 µM) in test [3]; 0.1 µg/mL (≈ 0.283 µM) in test [4]; 0.2 µg/mL (≈ 0.565 µM) in [5]; 0.1 µg/mL (≈ 0.283 µM) in [6]; 0.8 µg/mL (≈ 2.26 µM) in [7]; 0.4 µg/mL (≈ 1.13 µM) in test [8]. For the same compound, the MIC in [9] was 0.4 µg/mL (≈ 1.13 µM); in test [10], 0.05 µg/mL (≈ 0.141 µM); in test [2] it was 2.5 µg/mL (≈ 7.07 µM); in test [12], 0.4 µg/mL (≈ 1.13 µM); in test [13], 0.05 µg/mL (≈ 0.141 µM). In addition, the Geometric mean MIC over Gram-negative bacteria (µg/mL) in test [1] stood at 0.13. Also, in [11], the “Geometric mean MIC over Gram-positive bacteria (µg/mL)” value is on record as 0.3.
For `CCn1cc(C(=O)O)c(=O)c2c(O)c(F)c(N3CCC(N)C3)c(F)c21` (configuration not stated), the MIC worked out at 1.6 µg/mL (≈ 4.53 µM) in test [3]; 0.2 µg/mL (≈ 0.566 µM) in [4] (setting [14]); 0.4 µg/mL (≈ 1.13 µM) in [5]; 0.4 µg/mL (≈ 1.13 µM) in [6]; 0.8 µg/mL (≈ 2.26 µM) in test [7]; 3.1 µg/mL (≈ 8.77 µM) in test [8]. Further, the MIC in test [9] worked out at 1.6 µg/mL (≈ 4.53 µM); in test [10] it was 0.2 µg/mL (≈ 0.566 µM); in [2], 2.5 µg/mL (≈ 7.08 µM); in [12], 1.6 µg/mL (≈ 4.53 µM); in test [13] it was 0.2 µg/mL (≈ 0.566 µM). Also, the Geometric mean MIC over Gram-negative bacteria (µg/mL) in [1] is 0.35. The “Geometric mean MIC over Gram-positive bacteria (µg/mL)” value in [11] is reported as 1.2.
Turning to `NC1CCN(c2c(F)cc3c(=O)c(C(=O)O)cn(C4CC4)c3c2Cl)C1` (stereo in doubt; 1h-4), the Geometric mean MIC over Gram-negative bacteria (µg/mL) in test [1] worked out at 0.029. For the same compound, the MIC in [2] was 0.5 µg/mL (≈ 1.37 µM).
